In the library only some 2.6% were active in any assay of this set; here they are far more common.
GSIS activator: primary screen for activators of insulin secretion dependent on glucose, INS-1E cells, GLuc reporter luminescence | INS-1E GLuc reporter insulin secretion, 2-3 h | 370,000 tested, 0.61% active | activation, % at 16.6 µM | AID 743287;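 active = lowest replicate activation of at least 40%, so every replicate reaches that level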
CFTR F508del cor: correctors of CFTR F508del function in bronchial epithelial cells | activity (quench increase), % at 7.58 µM | 350,000 tested, 0.36% active | CFBE cells, YFP halide quenching; stimulated with forskolin plus potentiator P3; % fluorescence drop versus neutral controls;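 active = mean added fluorescence quench of at least 8% versus neutral control, with both replicates also reaching 8%; inconclusive = only one of the mean or replicate conditions met; inactive = mean below 8% and not both replicates reaching 8%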;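 note: cells transiently co-express mutant CFTR-F508del with the halide-sensitive YFP; corrector assay measuring rescue of mutant channel to the surface after 24 h compound exposure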
E-selectin induc: induces E-selectin expression in human endothelial cells; P16581; HUVEC E-selectin immunofluorescence imaging; normalized: neutral wells 0, TNF-alpha wells 100; activation, % at 7.58 µM; 260,000 tested, 0.37% active; AID 686992;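 active = mean E-selectin-positive cell signal at least 10% of the positive control, reached in at least 60% of replicates, without over 20% cell loss; inconclusive = no rule given, readout overlaps actives, possibly toxicity-flagged; inactive = the rest, including those meeting only one limit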
Target sequence (P16581 whole entry, looked up): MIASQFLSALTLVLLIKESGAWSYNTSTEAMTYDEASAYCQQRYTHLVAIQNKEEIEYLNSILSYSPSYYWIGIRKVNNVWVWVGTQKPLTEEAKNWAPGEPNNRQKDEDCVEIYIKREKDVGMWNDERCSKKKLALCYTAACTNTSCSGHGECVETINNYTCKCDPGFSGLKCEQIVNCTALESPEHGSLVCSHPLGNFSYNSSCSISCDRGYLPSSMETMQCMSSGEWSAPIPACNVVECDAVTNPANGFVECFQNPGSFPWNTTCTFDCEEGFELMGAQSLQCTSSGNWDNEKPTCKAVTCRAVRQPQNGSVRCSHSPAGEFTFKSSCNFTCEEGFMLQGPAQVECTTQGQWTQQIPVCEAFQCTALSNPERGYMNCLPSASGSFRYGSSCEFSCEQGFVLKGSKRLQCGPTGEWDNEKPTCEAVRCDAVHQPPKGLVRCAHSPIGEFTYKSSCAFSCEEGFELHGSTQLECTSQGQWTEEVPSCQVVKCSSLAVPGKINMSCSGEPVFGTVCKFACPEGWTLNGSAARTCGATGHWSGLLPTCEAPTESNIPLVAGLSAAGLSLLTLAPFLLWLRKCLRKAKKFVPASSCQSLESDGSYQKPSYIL
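Test system: HUVEC | Signal: Immunofluorescence imaging | Read-out: Percent E-selectin-positive cells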
DENV2 CPE: inhibitors of DENV2 cytopathic effect. DENV2-infected cells, cytopathic effect rescue, plate reader. CPE inhibition, % at 9.99 µM. 350,000 tested, 1.7% active. AID 651640; in the data active = CPE inhibition above about 20%, passing the limit was not always enough; inconclusive = no clear call, values can overlap the other calls; tested in BHK-21 cells
miR-122 sensor: miR-122 inhibition in Huh7 cells; Huh7 miR-122 Renilla luciferase sensor, 48 h; neutral wells = 0, positive control = 100; activation (reporter increase), % at 12.5 µM; 340,000 tested, 0.3% active;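 active = mean replicate activation score at least 90 and every replicate individually at or above 90; inconclusive = only one of the two criteria met; inactive = neither criterion met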;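 note: higher luciferase means less miR-122 activity so hits act as miR-122 inhibitors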
ERAP1 HTS inh: ERAP1 (human) enzyme inhibition. recombinant ERAP1, Leu-AMC fluorescence, 60 min. 340,000 tested, 0.15% active. inhibition, % at 10.7 µM. Q9NZ08;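 active = mean replicate inhibition of at least 30%, or all replicates individually reaching that 30% level; inactive = mean below 30% and not every replicate reaching it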
Numbers stand for hits; n = inactive; u = inconclusive; x = no result shown; ! = repeats disagree; [ ] = remark or other dose.

SMILES	GSIS activator	CFTR F508del cor	E-selectin induc	DENV2 CPE	miR-122 sensor	ERAP1 HTS inh
O=C(c1ccccn1)N1CC[C@@H]2[C@@H](CO)Nc3ccc(-c4ccccc4F)cc3[C@@H]21	n	n	n	21	n	x
COc1ccc(S(=O)(=O)Nc2ccc3c(c2)CC(=O)N([C@@H](C)CO)C[C@@H](C)[C@H](CN(C)Cc2ccc(C(=O)O)cc2)O3)cc1	n	n	n	n	x	n
C[C@H](CO)N1C[C@H](C)[C@H](CN(C)Cc2ccccc2)Oc2ccc(NC(=O)Cc3cn(C)c4ccccc34)cc2CC1=O	n	n	n	n	n	n
O=C(N[C@H]1CC[C@H](CCNS(=O)(=O)c2ccc(Cl)cc2)O[C@H]1CO)c1cccc(F)c1	n	n	n	54.5	x	n
Cc1nnc(Sc2cc(NCCCO)c([N+](=O)[O-])c3nonc23)s1	75	n	n	n	x	n
CN(C)C(=O)c1cccc(-c2ccc3c(c2)[C@@H]2[C@@H](CCN2C(=O)Cc2ccncc2)[C@@H](CO)N3)c1	n	n	n	104	n	x
CCN(CC)c1ccc2nc3ccc(N)cc3[n+](-c3ccccc3)c2c1	n	n	92	u	x	n
COc1ccc(CN(C)C[C@H]2OCCCC[C@@H](C)Oc3ccc(NS(=O)(=O)c4ccc(F)cc4)cc3C(=O)N([C@@H](C)CO)C[C@@H]2C)cc1	n	n	x	u	n	n
C[C@@H]1CCCCO[C@H](CN(C)C(=O)Nc2ccc3c(c2)OCO3)[C@@H](C)CN([C@@H](C)CO)C(=O)c2cc(NS(=O)(=O)c3ccccc3)ccc2O1	n	n	n	n	n	n
C[C@@H]1CCCCO[C@H](CN(C)C)[C@@H](C)CN([C@H](C)CO)C(=O)c2cc(NS(=O)(=O)c3cccs3)ccc2O1	n	n	n	n	n	n
CC(C)C#Cc1cnc2c(c1)C(=O)N([C@@H](C)CO)C[C@H](C)[C@H](CN(C)C(=O)c1cnccn1)O2	n	n	n	n	n	n
Cc1noc(C)c1S(=O)(=O)Nc1ccc2c(c1)C(=O)N([C@@H](C)CO)C[C@H](C)[C@H](CN(C)C(=O)CCCN(C)C)OCCCC[C@@H](C)O2	n	n	n	n	n	x
COc1ccc(C)cc1Nc1n[n+](-c2ccccc2)c(-c2ccc(OC)c(OC)c2OC)s1	n	n	n	92	n	n
COC(=O)Cn1c(=NC(=O)c2sc3ccccc3c2Cl)sc2cc(S(N)(=O)=O)ccc21	n	n	x	n	x	n
Cc1ccc(-c2n[nH]c(=S)n2/N=C/c2c(C)nn(-c3ccccc3)c2C)cc1	203	x	n	x	x	x
N#C[C@H]1[C@@H](c2ccccc2-c2ccccc2)[C@@H](CO)N1C(=O)Cc1ccncc1	n	n	n	n	x	x
OC(COCC1COc2ccccc2O1)CN1CCN(c2ccccc2)CC1 (stereo unspecified)	x	x	x	x	n	x
C[C@@H]1CN([C@H](C)CO)C(=O)Cc2cc(NC(=O)c3ccncc3)ccc2O[C@@H]1CN(C)S(=O)(=O)c1ccccc1	n	n	n	n	n	n
COc1cccc(CN2[C@@H](CO)[C@@H](c3ccccc3)C23CN(Cc2ccccc2OC)C3)c1	n	x	x	x	x	x
Cc1occc1C(=O)N1CCCC(N2CCN(c3ccccc3F)CC2)C1 (stereo unspecified)	n	n	n	26	n	n
O=C(CN1CCOCC1)N1CCCCN2[C@H](CO)[C@H](c3ccc(C#Cc4ccccc4F)cc3)[C@@H]2C1	n	n	n	48.3	n	n
Cc1ccc(S(=O)(=O)NCC[C@@H]2CC[C@H](NC(=O)c3cccc(F)c3)[C@H](CO)O2)cc1	n	n	n	n	x	n
C[C@@H]1CCCCO[C@@H](CN(C)S(=O)(=O)c2ccc(Cl)cc2)[C@@H](C)CN([C@H](C)CO)C(=O)c2cc(NS(C)(=O)=O)ccc2O1	n	n	n	22	n	n
COc1cccc(S(=O)(=O)N2CC[C@H]3[C@H](CO)Nc4ccc(C#Cc5ccccc5)cc4[C@H]32)c1	n	n	n	30.6	n	n
Cc1cc(C)cc(NS(=O)(=O)c2ccc3oc(=O)ccc3c2)c1	n	x	x	x	105	x
CC(C)(C)OC(=O)N1CCCN(C(=O)c2ccc(Cl)cc2)CC1	192	n	n	u	x	n
COc1ccc2c3c(n(C)c2c1)[C@H](CO)N(Cc1ccccc1)CC31CCN(S(=O)(=O)c2ccc(C)cc2)CC1	n	n	n	n	x	n
CCC(=O)OCCNc1cc(Sc2nc3ccccc3s2)c2nonc2c1[N+](=O)[O-]	n	x	x	x	n	x
C[C@H]1CN([C@@H](C)CO)S(=O)(=O)c2ccc(Br)cc2O[C@H]1CN(C)S(=O)(=O)c1ccccc1F	n	n	n	n	179![16.7 µM]	n

Bioassay records from PubChem.
